According to ChEMBL document CHEMBL3351247 (J Med Chem, 2014):

Target: Kappa-type opioid receptor (Homo sapiens, UniProt P41145)
Test: Agonist activity at human KOR expressed in CHO cells assessed as inhibition of forskolin-induced cAMP accumulation after 30 mins by luminescence assay
Type: functional, cell-based
Summary of the method: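 CHO cells stably expressing KOR or MOR, plated at 10 000 cells/well and incubated overnight at 37 °C. Compounds given as 10-point serial dilutions (1% DMSO final) with 20 μM forskolin final in HBSS/10 mM HEPES. Incubation 30 min at 37 °C, then detection reagents overnight at room temperature. HitHunter cAMP luminescence read-out; data normalized to vehicle and forskolin-only controls, nonlinear regression.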

Chain of Kappa-type opioid receptor (P41145 whole entry): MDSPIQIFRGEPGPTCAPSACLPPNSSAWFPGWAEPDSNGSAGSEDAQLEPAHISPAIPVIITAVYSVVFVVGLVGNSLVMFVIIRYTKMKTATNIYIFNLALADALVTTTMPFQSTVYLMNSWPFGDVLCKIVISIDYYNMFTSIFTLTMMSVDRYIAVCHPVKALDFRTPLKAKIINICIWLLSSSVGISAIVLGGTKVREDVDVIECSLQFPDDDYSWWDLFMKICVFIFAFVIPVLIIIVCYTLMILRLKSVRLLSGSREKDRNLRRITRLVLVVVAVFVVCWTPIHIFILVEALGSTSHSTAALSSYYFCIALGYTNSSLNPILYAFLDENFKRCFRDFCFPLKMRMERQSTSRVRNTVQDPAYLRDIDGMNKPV

Row | Compound | EC50 [nM] | Emax [%]
1 | COC(=O)[C@@H]1C[C@H](OC(C)=O)C(=O)[C@H]2[C@@]1(C)CC[C@H]1C(=O)O[C@H](c3ccoc3C#Cc3ccccc3OC)C[C@]21C | 6100 | 100
2 | COC(=O)[C@@H]1C[C@H](OC(C)=O)C(=O)[C@H]2[C@@]1(C)CC[C@H]1C(=O)O[C@H](c3ccoc3C(F)(F)F)C[C@]21C | 31 | 100
3 | CCCC#Cc1occc1[C@@H]1C[C@]2(C)[C@H]3C(=O)[C@@H](OC(C)=O)C[C@@H](C(=O)OC)[C@]3(C)CC[C@H]2C(=O)O1 | 9250 | 100
4 | COC(=O)[C@@H]1C[C@H](OC(C)=O)C(=O)[C@H]2[C@@]1(C)CC[C@H]1C(=O)O[C@H](c3ccoc3C#Cc3ccccc3C(F)(F)F)C[C@]21C | 430 | 100
5 | COC(=O)[C@@H]1C[C@H](OC(C)=O)C(=O)[C@H]2[C@@]1(C)CC[C@H]1C(=O)O[C@H](c3ccoc3-c3ccco3)C[C@]21C | 6.7 | 100
6 | COC(=O)[C@@H]1C[C@H](OC(C)=O)C(=O)[C@H]2[C@@]1(C)CC[C@H]1C(=O)O[C@H](c3ccoc3C#CCCCO)C[C@]21C | 890 | 100
7 | COC(=O)[C@@H]1C[C@H](OC(C)=O)C(=O)[C@H]2[C@@]1(C)CC[C@H]1C(=O)O[C@H](c3coc(C(F)(F)F)c3)C[C@]21C | 3.1 | 100
8 | COC(=O)[C@@H]1C[C@H](OC(C)=O)C(=O)[C@H]2[C@@]1(C)CC[C@H]1C(=O)O[C@H](c3ccoc3-c3ccccc3OC)C[C@]21C | 10 | 100
9 | COC(=O)[C@@H]1C[C@H](OC(C)=O)C(=O)[C@H]2[C@@]1(C)CC[C@H]1C(=O)O[C@H](c3ccoc3-c3ccsc3)C[C@]21C | 4.3 | 100
10 | C=Cc1occc1[C@@H]1C[C@]2(C)[C@H]3C(=O)[C@@H](OC(C)=O)C[C@@H](C(=O)OC)[C@]3(C)CC[C@H]2C(=O)O1 | 0.96 | 100
11 | COC(=O)[C@@H]1C[C@H](OC(C)=O)C(=O)[C@H]2[C@@]1(C)CC[C@H]1C(=O)O[C@H](c3ccoc3-c3ccc(C)cc3)C[C@]21C | 2.3 | 100
12 | COC(=O)[C@@H]1C[C@H](OC(C)=O)C(=O)[C@H]2[C@@]1(C)CC[C@H]1C(=O)O[C@H](c3ccoc3C3CC3)C[C@]21C | 1 | 100
13 | COC(=O)[C@@H]1C[C@H](OC(C)=O)C(=O)[C@H]2[C@@]1(C)CC[C@H]1C(=O)O[C@H](c3ccoc3-c3cccc([N+](=O)[O-])c3)C[C@]21C | 450 | 100
14 | COC(=O)[C@@H]1C[C@H](OC(C)=O)C(=O)[C@H]2[C@@]1(C)CC[C@H]1C(=O)O[C@H](c3ccoc3-c3ccccc3C)C[C@]21C | 5.4 | 100
15 | COC(=O)[C@@H]1C[C@H](OC(C)=O)C(=O)[C@H]2[C@@]1(C)CC[C@H]1C(=O)O[C@H](c3ccoc3C#Cc3ccccc3)C[C@]21C | 100 | 100
16 | COC(=O)[C@@H]1C[C@H](OC(C)=O)C(=O)[C@H]2[C@@]1(C)CC[C@H]1C(=O)O[C@H](c3ccoc3-c3cccc(C)c3)C[C@]21C | 3.4 | 100
17 | COC(=O)[C@@H]1C[C@H](OC(C)=O)C(=O)[C@H]2[C@@]1(C)CC[C@H]1C(=O)O[C@H](c3ccoc3-c3ccc(OC)cc3)C[C@]21C | 16 | 100
18 | COC(=O)[C@@H]1C[C@H](OC(C)=O)C(=O)[C@H]2[C@@]1(C)CC[C@H]1C(=O)O[C@H](c3ccoc3-c3ccccc3F)C[C@]21C | 1.2 | 100
19 | COC(=O)[C@@H]1C[C@H](OC(C)=O)C(=O)[C@H]2[C@@]1(C)CC[C@H]1C(=O)O[C@H](c3ccoc3-c3ccc(C(F)(F)F)cc3)C[C@]21C | 1020 | 100
20 | COC(=O)[C@@H]1C[C@H](OC(C)=O)C(=O)[C@H]2[C@@]1(C)CC[C@H]1C(=O)O[C@H](c3ccoc3/C=C/c3ccccc3)C[C@]21C | 20 | 100
21 | COC(=O)[C@@H]1C[C@H](OC(C)=O)C(=O)[C@H]2[C@@]1(C)CC[C@H]1C(=O)O[C@H](c3ccoc3-c3cccc(C(F)(F)F)c3)C[C@]21C | 27 | 100

Row | Compound | EC50 [nM] | Emax [%]
22 | COC(=O)[C@@H]1C[C@H](OC(C)=O)C(=O)[C@H]2[C@@]1(C)CC[C@H]1C(=O)O[C@H](c3ccoc3-c3ccccc3N)C[C@]21C | 430 | 100
23 | COC(=O)[C@@H]1C[C@H](OC(C)=O)C(=O)[C@H]2[C@@]1(C)CC[C@H]1C(=O)O[C@H](c3ccoc3CCc3ccccc3)C[C@]21C | 38 | 100
24 | COC(=O)[C@@H]1C[C@H](OC(C)=O)C(=O)[C@H]2[C@@]1(C)CC[C@H]1C(=O)O[C@H](c3ccoc3C#N)C[C@]21C | 9.4 | 100
25 | COC(=O)[C@@H]1C[C@H](OC(C)=O)C(=O)[C@H]2[C@@]1(C)CC[C@H]1C(=O)O[C@H](c3cc(C)oc3C)C[C@]21C | 250 | 100
26 | COC(=O)[C@@H]1C[C@H](OC(C)=O)C(=O)[C@H]2[C@@]1(C)CC[C@H]1C(=O)O[C@H](c3ccoc3-c3ccoc3)C[C@]21C | 6.5 | 100
27 | COC(=O)[C@@H]1C[C@H](OC(C)=O)C(=O)[C@H]2[C@@]1(C)CC[C@H]1C(=O)O[C@H](c3ccoc3-c3ccccc3)C[C@]21C | 1.3 | 100
28 | CC#Cc1occc1[C@@H]1C[C@]2(C)[C@H]3C(=O)[C@@H](OC(C)=O)C[C@@H](C(=O)OC)[C@]3(C)CC[C@H]2C(=O)O1 | 26 | 100
29 | COC(=O)[C@@H]1C[C@H](OC(C)=O)C(=O)[C@H]2[C@@]1(C)CC[C@H]1C(=O)O[C@H](c3ccoc3CO)C[C@]21C | 3.3 | 100
30 | COC(=O)[C@@H]1C[C@H](OC(C)=O)C(=O)[C@H]2[C@@]1(C)CC[C@H]1C(=O)O[C@H](c3ccoc3-c3ccccc3C(F)(F)F)C[C@]21C | 8.4 | 100
31 | COC(=O)[C@@H]1C[C@H](OC(C)=O)C(=O)[C@H]2[C@@]1(C)CC[C@H]1C(=O)O[C@H](c3ccoc3-c3cccc(N)c3)C[C@]21C | 630 | 100
32 | COC(=O)[C@@H]1C[C@H](OC(C)=O)C(=O)[C@H]2[C@@]1(C)CC[C@H]1C(=O)O[C@H](c3ccoc3-c3cccc(F)c3)C[C@]21C | 12 | 100
33 | COC(=O)[C@@H]1C[C@H](OC(C)=O)C(=O)[C@H]2[C@@]1(C)CC[C@H]1C(=O)O[C@H](c3ccoc3-c3cccc(OC)c3)C[C@]21C | 8.6 | 100
34 | COC(=O)[C@@H]1C[C@H](OC(C)=O)C(=O)[C@H]2[C@@]1(C)CC[C@H]1C(=O)O[C@H](c3ccoc3-c3ccc4ccccc4c3)C[C@]21C | 25 | 100
35 | COC(=O)[C@@H]1C[C@H](OC(C)=O)C(=O)[C@H]2[C@@]1(C)CC[C@H]1C(=O)O[C@H](c3ccoc3-c3ccc(F)cc3)C[C@]21C | 54 | 100
36 | CCc1occc1[C@@H]1C[C@]2(C)[C@H]3C(=O)[C@@H](OC(C)=O)C[C@@H](C(=O)OC)[C@]3(C)CC[C@H]2C(=O)O1 | 2.9 | 100
37 | COC(=O)[C@@H]1C[C@H](OC(C)=O)C(=O)[C@H]2[C@@]1(C)CC[C@H]1C(=O)O[C@H](c3ccoc3-c3cccc4ccccc34)C[C@]21C | 37 | 100
38 | COC(=O)[C@@H]1C[C@H](OC(C)=O)C(=O)[C@H]2[C@@]1(C)CC[C@H]1C(=O)O[C@H](c3ccoc3-c3ccc([N+](=O)[O-])cc3)C[C@]21C | 170 | 100
39 | COC(=O)[C@@H]1C[C@H](OC(C)=O)C(=O)[C@H]2[C@@]1(C)CC[C@H]1C(=O)O[C@H](c3cc(Br)oc3Br)C[C@]21C | 240 | 100
40 | COC(=O)[C@@H]1C[C@H](OC(C)=O)C(=O)[C@H]2[C@@]1(C)CC[C@H]1C(=O)O[C@H](c3ccoc3-c3ccc(N)cc3)C[C@]21C | 620 | 65
41 | COC(=O)[C@@H]1C[C@H](OC(C)=O)C(=O)[C@H]2[C@@]1(C)CC[C@H]1C(=O)O[C@H](c3ccoc3-c3ccccc3[N+](=O)[O-])C[C@]21C | 360 | 100
42 | COC(=O)[C@@H]1C[C@H](OC(C)=O)C(=O)[C@H]2[C@@]1(C)CC[C@H]1C(=O)O[C@H](c3ccoc3C=O)C[C@]21C | 7.3 | 100
